# Hits are enriched below; roughly 2% of the tested compounds scored in any of these assays.
# Xi reactivation: activators of inactive X chromosome reactivation, primary screen, imaging, XiGFP fibroblasts, GFP high-content imaging, set 2; XiGFP mouse fibroblasts, % GFP-positive cells imaging, 3 d; cells co-treated with 5-aza-dC sensitizer; scaled so ellipticine positive control = 100%; activation, % at 7.58 µM; 360,000 compounds, 0.055% hits; AID 743238, 2013;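 active means mean normalized replicate activation at least 10% and every replicate at or above 10%; inconclusive means only one of the two criteria met; inactive means mean below 10% and not all replicates reach 10%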;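 further: 0% = median of on-plate neutral control wells and 100% = ellipticine 6 µM median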
#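 System: 68-5-11 XiGFP fibroblast line; Timing: 3 days compound exposure; Compound dosing: one concentration, pinned; Benchmarks: positive control ellipticine, 6 µM final; Buffer or medium: DMEM containing 5-aza-dC.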
# LGR2 inh: inhibitors of bursicon-induced LGR2 CRE-luciferase signal, primary screen, cell-based, HEK293, CRE-luciferase reporter, bursicon stimulation; AID 720647, 2013; 380,000 compounds, 0.35% hits; inhibition, % at 9.99 µM; bursicon-stimulated, 4 h; Drosophila bursicon receptor LGR2 (rickets);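 active means drop in luminescence signal, shown as inhibition above about 50% in the replicate tests, limit read from the data, passing the limit was not always enough; inconclusive means probably only some replicates passing the limit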;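 further: agonist challenge used bursicon conditioned medium at about half maximal strength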
# CaV13 FRET inh: Disruptors of the CACNA1D IQ motif to Ca2+-dependent inactivation inhibitor domain association, primary screening, Förster resonance energy transfer in intact living … | HEK cells, CFP/YFP FRET ICDI-IQ, plate reader, 10 min; percent FRET-ratio fall versus neutral wells | inhibition, % at 12.3 µM | 340,000 compounds, 0.098% hits;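 active means mean replicate inhibition of at least 30% and at least 1% of replicates passing that level; inconclusive means only one of the two criteria is met; inactive means neither criterion is met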;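 further: 0% = median of the neutral control wells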
# TWEAK Fn14 block: inhibitors of TWEAK-Fn14 signaling, primary screen, luciferase reporter cells, uHTS; 360,000 compounds, 2% hits; AID 1159606, 2016; TWEAK-stimulated Fn14 reporter cells, luciferase luminescence, 8 h; inhibition, % at 10 µM; in the data active means inhibition above about 50%
# TROY NFkB inh: inhibitors of TROY-driven NF-kB signaling, primary screen, Q293 LMP1-TROYcd cells, NF-kB luciferase, uHTS; inhibition, % at 10 µM; Q293 LMP1-TROYcd NF-kB luciferase reporter, 4 h; 360,000 compounds, 0.98% hits;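 active means compounds whose plate-normalised and pattern-corrected inhibition of the luciferase reporter signal at the single screening dose is 50% or more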
# An asterisk follows results filed as active; u = inconclusive; x = no result given.
SMILES,Xi reactivation,LGR2 inh,CaV13 FRET inh,TWEAK Fn14 block,TROY NFkB inh
Oc1[nH]c2c(Cl)cc(Cl)cc2c1N=NC(=S)NCC1CCCO1 (configuration not stated),x,10.7,-13.4,102.6*,46.5
Cc1cccc(-c2ccc([C@@H]3[C@@H](CO)N4C(=O)CN(C(=O)c5cnccn5)C[C@H]34)cc2)c1,0.7,x,x,x,x
Cc1nc2c(C#N)c(C)[nH]n2c(=O)c1Cc1ccccc1,x,-1.1,-9.5,64.2*,30.6
O=C(CN(c1ccccc1F)S(=O)(=O)c1ccccc1)Nc1ccc2c(c1)OCCO2,0.0,-6.5,x,74.7*,44.6
O=C(O)c1cc(-c2ccc(-c3c(-c4ccc5c(c4)OCO5)noc3-c3ccsc3)cc2)nc2ccccc12,0.0,-78.4,-5.2,56.7*,39.3
C=C1C(=O)OC2CC1C(O)CC(C)=CCCC(C)=CC(O)CC2C (configuration not stated),2.3,x,-5.1,92.2*,37.2
O=C(NCCN1CCN(c2ccccc2F)CC1)c1ccc2nc3ccccc3c(=O)n2c1,0.5,-7.4,-2.0,67.1*,21.5
Cc1nnc(N/N=C/c2ccc([N+](=O)[O-])cc2)n1N,-0.1,1.2,8.9,-12.3,55.4*
CC1CCN(CC2C(=O)O[C@@H]3C[C@@]4(C)CCC[C@H](C)C4=C[C@H]23)CC(C)(C)C1 (some centres not stated),0.0,38.7,-5.8,55.1*,27.9
CN1CCN(C(=O)C[C@H]2CC[C@@H]3[C@H](COC[C@@H](O)CN3C(=O)C3CCCC3)O2)CC1,0.0,7.5,x,x,x
C[C@@H]1CCCCO[C@@H](CN(C)Cc2ccc(C(F)(F)F)cc2)[C@H](C)CN([C@@H](C)CO)C(=O)c2cc(NC(=O)CCC(F)(F)F)ccc2O1,-0.5,21.1,x,x,x
Cc1cc(=O)oc2c3c(cc(OCC(=O)N[C@@H](C)C(=O)O)c12)OC(C)(C)CC3,-0.1,0.1,-6.8,76.4*,-15.7
O=C(CCc1nc(-c2ccc(Cl)cc2)no1)NCc1ccccc1CN1CCOCC1,-0.1,-10.4,-6.4,0.0,84.2*
CC[C@@H](C)C(C(=O)N1CCN(C(=O)OC(C)(C)C)CC1)n1cc(-c2cn([C@@H](C)C(=O)N3CCN(C(=O)OC(C)(C)C)CC3)nn2)nn1 (some centres not stated),0.0,x,-11.4,-21.6,54.6*
CCCc1cc(N2CCOCC2)n2ncc(-c3ccccc3)c2n1,0.0,-11.6,-5.1,57.7*,51.5*
COc1ccc(-c2nc(-c3ccc(NC(=O)c4ccncc4)cc3)no2)cc1OC,x,x,x,94.4*,66.6*
C/C=C(/C)C(=O)OC(C)(C)[C@@H]1Cc2c(ccc3ccc(=O)oc23)O1,-0.1,8.0,-6.9,-18.9,1.2
Cc1ccc(F)cc1-c1cc(C(=O)NCc2cc(C(F)(F)F)cc(C(F)(F)F)c2)[nH]n1,-0.1,6.3,-4.7,19.2,53.0*
COCC(=O)N1CC2(C1)CN(C(=O)CN1CCOCC1)[C@@H](CO)c1c2c2ccc(OC)cc2n1C,0.3,-6.2,x,x,x
COc1ccccc1CNC(=O)C[C@H]1C[C@H]2c3cc(NC(=O)Nc4ccc(C(F)(F)F)cc4)ccc3O[C@H]2[C@@H](CO)O1,0.2,-3.3,x,x,x
Cc1c(/C=N/Nc2nc3ccccc3[nH]2)c2ccccc2n1C,5.8,-0.6,u,94.0*,55.0*
O=C(Nc1cccc(S(=O)(=O)c2cccc(NC(=O)c3ccco3)c2)c1)c1ccco1,-0.2,-8.4,-2.0,58.8*,42.4
CCCOC(=O)CN1C(=O)c2ccccc2C1=O,x,x,x,81.7*,x
COc1ccc(C(=O)Nc2ccc3c(c2)OC[C@@H](C)NC[C@@H](C)[C@H](OC)CN(C)C3=O)cc1,-0.1,-1.2,x,x,x
Cc1ccc(NC(=O)CSC2=NN3CCCC(=O)N=C3S2)c(C)c1,0.1,-2.3,-6.8,-12.4,9.0
SMILES,Xi reactivation,LGR2 inh,CaV13 FRET inh,TWEAK Fn14 block,TROY NFkB inh
COC(=O)C[C@H]1C[C@@H]2c3cc(NC(=O)Nc4ccc(C(F)(F)F)cc4)ccc3O[C@@H]2[C@@H](CO)O1,0.0,-10.0,x,x,x
COc1ccc(C(=O)Nn2c(SCC(=O)c3ccccc3)nc3ccccc3c2=O)cc1,x,x,-4.5,91.8*,79.6*
CN(C)c1ccc(/C=C/c2ccc3ccccc3[n+]2C)cc1,0.1,12.3,-5.6,64.5*,62.8*
CCC(=O)Nc1ccc2c(c1)OC[C@@H](C)N(C(=O)Cc1cccnc1)C[C@H](C)[C@H](OC)CN(C)C2=O,0.3,-3.1,x,x,x
CSc1cccc(NC(=O)/C=C/c2ccccc2)c1,x,x,-8.5,-14.0,-52.7
COc1cc(/C=N/NC(=O)c2ccc(COc3cc(C)ccc3C(C)C)cc2)cc(OC)c1O,0.0,-40.3,-6.0,33.0,9.0
O=C(CSc1nc2ccccc2o1)Nc1nc2ccccc2s1,x,x,-6.3,-2.6,4.5
Cn1c(-c2ccsc2)c(-c2cccs2)c2cc(-c3ccc4cc[nH]c4c3)ccc21,-0.1,-9.7,-10.5,-0.7,5.8
Cc1ccc(S(=O)(=O)c2ccc([N+](=O)[O-])cn2)cc1,1.9,64.8*,-4.4,68.4*,58.8*
COc1ccc(-c2nn(-c3ccccc3)cc2/C=N/N2C(=O)CSC2=S)cc1,x,x,-3.3,61.6*,-33.1
CCOc1ccc2nc(SCC(=O)c3ccccc3)sc2c1,x,-63.8,-7.0,-46.6,-55.1
CC(C)NC(=O)N(C)C[C@@H]1OCCCC[C@@H](C)Oc2ccc(NC(=O)CCC(F)(F)F)cc2C(=O)N([C@H](C)CO)C[C@H]1C,0.3,1.0,x,x,x
COC(=O)c1ccc(CCc2cc(O)ccc2O)cc1,x,x,x,87.5*,4.5
c1ccc(C2=NCCCO2)cc1,-0.1,12.4,-4.8,3.0,4.7
CCC(=O)Nc1ccc2c(c1)OC[C@H](C)N(Cc1ccccc1OC)C[C@H](C)[C@H](OC)CN(C)C2=O,0.5,-33.8,x,x,x
C[C@@H]1CN([C@H](C)CO)C(=O)c2cc(NS(=O)(=O)c3cn(C)cn3)ccc2O[C@@H](C)CCCCO[C@@H]1CN(C)CC1CCCCC1,-1.0,31.9,x,x,x
CN(Cc1ccc(Cl)cc1Cl)C(=O)c1cccc(S(=O)(=O)N2CCN(c3ccccc3)CC2)c1,-0.1,-4.6,-6.6,30.7,15.5
Fc1ccc(-n2nnnc2-c2cnc(-c3cccs3)nc2C(F)(F)F)cc1,x,x,-7.3,102.1*,58.8*
NC(=O)N/N=C/c1c(Sc2nnnn2-c2ccccc2)nc2ccccn2c1=O,-0.1,u,-1.3,95.8*,-6.3
O=C(c1cc(-c2cccc(Cl)c2)on1)N1CCOCC1,0.0,-50.9,-7.0,-5.4,-62.9
CCN(Cc1ccc2c(c1)OCO2)C(=O)CSc1ncnc2sccc12,-0.1,-4.8,-6.1,-14.5,-16.7
Nc1cc2c3ccccc3ccc2c2ccccc12,-0.1,85.7*,-6.9,103.5*,37.4
